Experimental data from ChEMBL document CHEMBL4130370, “Discovery of 5,6-diaryl-1,2,4-triazines hybrids as potential apoptosis inducers” (Eur J Med Chem, 2017).
pIC50: −log10 of the molar value.

Assays:
Format in all cases: functional, cell-based
[1] = tested on: PC-3; experiment: Antiproliferative activity against human PC3 cells after 48 hrs by MTT assay; conditions: PC-3, 48 h
In short: (§1)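 Cells exposed to compounds for 48 h, then read by MTT. IC50 is the concentration giving 50% inhibition of tumour cell proliferation, taken from dose-response curves. Values are means±SD of three independent experiments. 5-FU was the reference drug.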

[2] = tested on: MGC-803; experiment: Antiproliferative activity against human MGC803 cells after 48 hrs by MTT assay; conditions: MGC-803, 48 h; in short: as §1
[3] = tested on: ECa-109 cell line; experiment: Antiproliferative activity against human EC109 cells after 48 hrs by MTT assay; conditions: ECa-109, 48 h; in short: as §1

Row | SMILES | pIC50 [1] | pIC50 [2] | pIC50 [3]
1 | O=c1ccc2ccc(OCCCn3cc(CSc4nnc(-c5ccccc5)c(-c5ccccc5)n4)nn3)cc2o1 | 4.03 | < 4.00 | < 4.00
2 | CC(=O)CSc1nnc(-c2ccccc2)c(-c2ccccc2)n1 | < 4.00 | < 4.00 | < 4.00
3 | NS(=O)(=O)c1ccc(-n2cc(CSc3nnc(-c4ccccc4)c(-c4ccccc4)n3)nn2)cc1 | < 4.00 | < 4.00 | < 4.00
4 | Cc1ccc(Cn2cc(CSc3nnc(-c4ccccc4)c(-c4ccccc4)n3)nn2)cc1 | 4.65 | 4.46 | 4.91
5 | COc1ccc(-c2coc3cc(OCCCn4cc(CSc5nnc(-c6ccccc6)c(-c6ccccc6)n5)nn4)ccc3c2=O)cc1 | 4.99 | < 4.00 | < 4.00
6 | O=c1cc(OCCCn2cc(CSc3nnc(-c4ccccc4)c(-c4ccccc4)n3)nn2)c2ccccc2o1 | 4.24 | < 4.00 | < 4.00
7 | Clc1ccc(Cn2cc(CSc3nnc(-c4ccccc4)c(-c4ccccc4)n3)nn2)cc1 | 4.83 | 4.88 | 4.62
8 | c1ccc(-c2nnc(SCc3cn(Cc4ccc5ccccc5c4)nn3)nc2-c2ccccc2)cc1 | < 4.00 | < 4.00 | < 4.00
